# Bioassay records: PubChem, several laboratories
# This is a sample that favours compounds with a hit; in the whole collection about 6.8% have one here.
# ALR inh: inhibitors of human ALR sulfhydryl oxidase, primary screen, biochemical, H2O2 detection, HRP-luminol luminescence, single point; FAD-linked sulfhydryl oxidase ALR (Homo sapiens), P55789; purified ALR, DTT oxidation; inhibition, % (test concentration not listed); 290,000 tested, 3.8% active; AID 485317, 2010;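 active means mean replicate inhibition above about 79%, with every replicate also reaching it, limit read from the data; inconclusive means only one of the two criteria met; inactive means mean below limit and not every replicate reaching it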
# Target sequence (P55789 whole entry, looked up): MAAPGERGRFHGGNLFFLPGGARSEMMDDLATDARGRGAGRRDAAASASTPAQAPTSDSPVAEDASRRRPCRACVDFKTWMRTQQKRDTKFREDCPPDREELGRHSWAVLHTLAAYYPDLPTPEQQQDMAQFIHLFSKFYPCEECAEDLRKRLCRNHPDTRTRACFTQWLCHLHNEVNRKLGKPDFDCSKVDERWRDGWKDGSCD
# HSF1 inh: HSF1 inhibitors in luciferase reporter cells, primary screen, cell-based, NIH3T3, luminescence; NIH3T3-HGL HSE-luciferase, MG132-induced, luminescence 8 h; active compounds read low; activity change, negative = inhibition, % at 7.5 µM (by protocol); 300,000 tested, 0.77% active;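 active means more than half of replicate wells show activity change below -50%, luminescence cut by over half; inconclusive means some wells, but at most half, below -50%; inactive means no replicate well below -50%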;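 further: luciferase reports HSF-1 transcriptional activity via heat shock element; 0% = median of DMSO wells and -100% = zero luminescence signal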
# AI-2 QS modul: Vibrio harveyi AI-2 quorum sensing modulators, primary screen, JMH597 strain, luminescence/OD600 ratio | Vibrio harveyi JMH597 AI-2 luminescence/OD600 ratio, 9 h; active compounds read low; strain lacks LuxN and CqsS sensors; 0 = neutral-control median | activity change, % at 7.5 µM | 300,000 tested, 0.4% active | AID 2094, 2009; in the data active means activity change below about -75%, passing the limit was not always enough; inconclusive means no clear call, values can overlap the other calls;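 further: luminescence divided by OD600 gain over 9 h not by final OD600 alone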
# PHOSPHO1 block: PubChem AID 1565; Phosphoethanolamine/phosphocholine phosphatase (Homo sapiens), Q8TCT1; recombinant PHOSPHO1, absorbance phosphatase assay; inhibition, % at 13.3 µM; 290,000 tested, 1.1% active; in the data active means inhibition above about 60%
# Target sequence (Q8TCT1 whole entry, looked up): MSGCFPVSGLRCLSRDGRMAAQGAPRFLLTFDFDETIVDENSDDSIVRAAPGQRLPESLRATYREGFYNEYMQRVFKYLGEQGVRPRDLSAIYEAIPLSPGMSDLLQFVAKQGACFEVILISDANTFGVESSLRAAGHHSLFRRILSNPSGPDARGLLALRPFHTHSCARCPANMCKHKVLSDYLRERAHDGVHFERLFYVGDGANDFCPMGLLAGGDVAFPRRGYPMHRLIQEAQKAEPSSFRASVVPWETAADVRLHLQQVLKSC
# HSF1 activator: HSF-1 activators, primary screen, NIH3T3-HGL cells, MG132 stress, luminescence, single point. NIH3T3-HGL HSF-1 luciferase reporter, 8 h; 100% = twice DMSO control signal. activation, % at 9 µM. 300,000 tested, 1.7% active. AID 504408, 2011;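 active means mean replicate activation of at least 50% with a set share of replicates each reaching 50%; inconclusive means only one of those two conditions met; inactive means mean below 50% and too few replicates reaching it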;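 further: 0% = median of the neutral control wells and 100% = twice that signal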
# HCV core dimer: inhibitors of HCV core protein dimerization, primary screen, biochemical, TR-FRET, high-throughput. TR-FRET GST/Flag-core106 dimerization, 1536-well. inhibition, % at 5 µM. 300,000 tested, 0.33% active. AID 1899, 2009;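 active means inhibition above the mean of all tested compounds plus 3 SD, set per screening campaign, cut at about 45% in these data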
#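 Material: Tagged HCV core106 pair (GST and Flag) | Amount: GST-core106 13.5 nM, Flag-core106 17 nM | Medium: KF-containing HEPES buffer, pH 7.45, DTT, CHAPS, BSA | Reagent: Eu donor and XL665 acceptor anti-tag antibodies | Schedule: 4 h at 22.5 °C | Technique: Time-resolved FRET, ex 340 nm, em 617 and 671 nm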
# * hit, by the source's call; ? = inconclusive; . = no result shown; ! = not confirmed by another sample.
SMILES,ALR inh,HSF1 inh,AI-2 QS modul,PHOSPHO1 block,HSF1 activator,HCV core dimer
COc1ccc(CCNC(=S)Nc2cccc(C)c2)cc1,-6,5,6,0,-5,3
CC1CCN(C(=O)CSCC(=O)Nc2nc(-c3cccs3)cs2)CC1,98*,0,17,15,-14,8
CCOC(=O)C1=C(COC(=O)Cc2ccc(Br)cc2)NC(=O)NC1C (stereo not drawn),6,13,23,27,-5,3
CCC(C)C(=O)Nc1cccc(SC)c1 (stereo not drawn),-8,0,16,-14,0,-5
COc1cc(/C=N/NC(=O)CN(Cc2ccco2)S(=O)(=O)c2ccccc2)ccc1O,100*,1,19,-27,-1,-2
O=c1[nH]c(-c2cccnc2)nc2ccccc12,0,-2,19,21,11,-7
CC(=O)SC1CC(=O)N(c2c(C)cccc2C)C1=O (stereo not drawn),.,8,-14,43,21,-4
c1ccc2c(c1)[nH]c1c(NCC3CCCO3)ncnc12 (stereo not drawn),82*,-6,15,8,-3,-1
COc1ccccc1P(=O)(Cc1ccccc1[N+](=O)[O-])c1ccccc1 (stereo not drawn),1,4,22,23,7,1
CC(C)C(OC(=O)CN1C(=O)c2ccccc2C1=O)C(=O)NC1CCCC1 (stereo not drawn),2,-4,9,18,-14,-11
COCCn1c(=S)[nH]c2cc(C(=O)N3CCc4ccccc43)ccc2c1=O,-7,-1,-78*,25,-1,6
COc1ccc(S(=O)(=O)N(Cc2cccs2)C2CCCC2)cc1,99*,-9,26,-1,-10,8
COc1ccc(O)c(C(=O)c2cnc3c(c2)c(C)nn3CCO)c1,-2,7,18,7,6,2
COc1ccc(C(=O)Nc2oc(-c3ccccc3)c(-c3ccccc3)c2C#N)cc1OC,-2,.,5,-30,.,18
C=CCn1c(Cc2nc3ccccc3[nH]2)n[nH]c1=S,15,0,4,90*,0,-1
O=C(/C=C/c1ccccc1)NC(=S)Nc1ccc(CN2CCOCC2)cc1,-8,38,-4,-2,73*,-2
Cc1cc(C(F)(F)F)nn1Cc1n[nH]c(=S)n1Cc1ccccc1,82*,0,10,-13,12,4
CS(=O)(=O)c1ccc(C(=O)Nc2cccc(-c3nc4ccccc4[nH]3)c2)cc1,99*,-2,12,34,-11,2
c1ccc(CCc2nc(-c3ccccc3)no2)cc1,-2,16,-94*,29,39,-1
CC(C)(C)c1cc(NC(=O)CCSc2nnc3ccccn23)cc(C(C)(C)C)c1,-9,17,27,.,54*,9
Cc1ccc(N2CCN(S(=O)(=O)c3cccs3)CC2C)cc1 (stereo not drawn),99*,-3,-14,16,-5,-4
COCCC1CCCCN1C(=O)c1cc(COc2cccc(C(C)=O)c2)on1 (stereo not drawn),-5,16,-15,27,7,5
CCOc1cccc2cc(-c3csc(NC(=O)CCC(=O)NCCN4CCCCC4C)n3)c(=O)oc12 (stereo not drawn),99*,14,16,-8,21,-8
COc1cccc(OCC(O)CN2CCN(c3ccccc3)CC2)c1 (stereo not drawn),96*!,-2,5,11,12,-1
Cc1cccc(-n2c(=S)[nH]c3c(oc4ccccc43)c2=O)c1,90*,-7,17,6,21,6
SMILES,ALR inh,HSF1 inh,AI-2 QS modul,PHOSPHO1 block,HSF1 activator,HCV core dimer
O=C(Cn1nc(C(F)F)cc1C(F)F)NNC(=S)Nc1ccc(F)cc1,29,-18,.,73*,3,-1
Cc1ccc(S(=O)(=O)n2nc(OC(=O)c3ccco3)cc2N)cc1,98*,-4,19,.,7,-2
O=C(NC1CC2CCC(C1)N2Cc1ccccc1)c1ccccc1Br (stereo not drawn),-11,1,-7,59,1,0
COc1ccc(C)c2sc(N(CCN(C)C)C(=O)c3cccc(N4C(=O)CCC4=O)c3)nc12,.,-1,12,.,-2,1
CCOC(=O)N1CCN(C(=O)c2ccc(CS(=O)Cc3ccccc3Cl)o2)CC1 (stereo not drawn),?,-1,1,37,-17,7
CCOc1ccc(NC(=O)Nc2ccc(Cc3ccncc3)cc2)cc1,-1,0,-6,37,-2,-2
Cc1nnc2sc(SCC(=O)Nc3nccs3)nn2c1=O,99*,0,18,4,8,0
CC(C)c1ccc(C2c3[nH]c4ccccc4c3C[C@H]3C(=O)N(c4ccccc4C(=O)N4CCC[C@H]4C(=O)O)C(=O)N23)cc1 (stereo partly drawn),98*,0,15,-39,-6,16
O=C(CCC(=O)N1CCOc2ccccc21)N1CCN(c2ccccc2)CC1,98*,-11,14,18,-19,-1
O=C(CS(=O)(=O)c1ccccc1)Nc1nnc(Cc2ccccc2)s1,87*,-2,25,31,-2,16
Cn1nnnc1Sc1ncnc2scc(-c3ccccc3)c12,11,6,3,-22,7,65*
CCCCCN(C(=O)CCC(=O)OCC(=O)c1ccc(C(C)(C)C)cc1)c1c(N)n(CCCC)c(=O)[nH]c1=O,-14,25,1,.,76*,9
Cc1cccc(NCc2nc3ccccc3n2C)c1,-1,13,26,12,-11,-9
CCC1=Nc2cc(C(=O)NCc3ccco3)ccc2Sc2ccccc21,2,-3,34,-49,3,34
CC1(C)CNc2cc(N)ccc2S1,84*,6,13,11,42,-29
Cc1ccc(CNC(=O)CCC2CCCN(Cc3cccc4cccnc34)C2)o1 (stereo not drawn),-12,-5,-15,1,4,-3
COc1ccc(OC)c(NC(=O)COC(=O)CCNc2ccccc2OC)c1,98*,.,.,.,.,.
CCCCCC(=O)N/N=C/c1ccc(N(C)C)cc1,90*,9,9,-1,-7,-3
COc1ccc(OCCNc2cc(Cl)ccc2[N+](=O)[O-])cc1,-2,1,19,-21,-5,1
O=C(OCn1ncc(Cl)c(Cl)c1=O)c1ccc(F)cc1,6,-94*,-6,44,-94,3
Cc1ccc(NC(=O)CSc2nnc(-c3ccco3)c(-c3ccco3)n2)cc1,99*,14,18,60*,22,51*
Nn1c(SCC(=O)N2CCOCC2)nnc1-c1cccnc1,-8,.,.,.,.,.
